Results filed as inconclusive are left out. Calls of active or inactive are those of the source.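 The calls were made as follows: active = inhibition of 30% or more at any tested concentration; inactive = the rest, inconclusive results apart.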
Target: M17 leucyl aminopeptidase (Plasmodium falciparum 3D7)
Experiment: PfM17LAP leucine aminopeptidase inhibitors, dose response, biochemical, QFRET, set 2 (AID 602216)
Conditions: recombinant PfM17LAP, H-Leu-NHMec fluorogenic cleavage
Summary of the method: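 Assay system: Recombinant P. falciparum M17 leucine aminopeptidase | Detection: Fluorescence from released NHMec leaving group | Incubation: 90 min reaction | Evaluation: IC50 from four-parameter logistic fit, limits fixed 0–100% inhibition | Reagent: H-Leu-NHMec substrate, 0.1 mM | Controls: Full reaction and no-enzyme wells | Medium: pH 7.5 buffer containing CoCl2 | Compound: Series from 100 to 0.2 µM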

Question: How did the IC50 turn out when `CCCCCCCCCC(=O)NO` was run?
Answer: Its IC50 is 1920 nM.

Question: How did the IC50 turn out when `CCCCOc1ccc(CCC(=O)NO)cc1` was run?
Answer: The IC50 was 2300 nM.

Question: With `O=C(Cc1ccc(Oc2ccccc2)cc1)NO` as the compound, how does the IC50 read?
Answer: The IC50 was 410 nM.

Question: `CC(C)(C(=O)NO)c1ccccc1` was tested. Which IC50 did it give?
Answer: Its IC50 is 60300 nM.

Question: Which IC50 does the source give for `O=C(Cc1ccc(OCc2ccccc2)cc1)NO` here?
Answer: Its IC50 is 630 nM.

Question: `CN(O)C(=O)Cc1ccc(OCc2ccccc2)cc1` was tested. Which IC50 did it give?
Answer: The IC50 was 20600 nM.

Question: `CCCCOc1ccc(CC(=O)NO)cc1` was tested. Which IC50 did it give?
Answer: The IC50 was 410 nM.

Question: `COc1ccc(CC(=O)NO)cc1` was tested. Which IC50 did it give?
Answer: The IC50 was 540 nM.

Question: With `CCCCOc1ccc(C(=O)NO)cc1` as the compound, how does the IC50 read?
Answer: The IC50 was 3300 nM.

Question: How did the IC50 turn out when `COc1ccc(CCCC(=O)NO)cc1` was run?
Answer: The IC50 was 2850 nM.

Question: For `Cc1ccc(CC(=O)NO)cc1`, which IC50 is on record?
Answer: The IC50 was 980 nM.

Question: `O=C(Cc1ccc2c(c1)CCCC2)NO` was tested. Which IC50 did it give?
Answer: The IC50 was 180 nM.

Question: For `CCOc1ccc(CC(=O)NO)cc1`, which IC50 is on record?
Answer: The IC50 was 740 nM.

Question: With `CC(C)COc1ccc(CC(=O)NO)cc1` as the compound, how does the IC50 read?
Answer: Its IC50 is 950 nM.

Question: Which IC50 does the source give for `CCCCOc1ccc(CNc2c(N(C)O)c(=O)c2=O)cc1` here?
Answer: The IC50 was 33200 nM.

Question: For `O=C(NO)c1cccc2ccccc12`, which IC50 is on record?
Answer: Its IC50 is 9080 nM.

Question: How did the IC50 turn out when `CCCCOc1ccc(CC(=O)N(C)O)cc1` was run?
Answer: Its IC50 is 18000 nM.

Question: Which IC50 does the source give for `CCCCc1ccc(CC(=O)NO)cc1` here?
Answer: The IC50 was 380 nM.

Same assay, conditions: recombinant PfM17LAP, H-Leu-NHMec fluorogenic cleavage; at 1.56 µM (top of the series)

Question: Which inhibition does the source give for `COC(=O)Cc1ccc(OCCN(C)C)cc1` here?
Answer: The inhibition was “inactive”.

Same assay, conditions: recombinant PfM17LAP, H-Leu-NHMec fluorogenic cleavage; at 100 µM (top of the series)

Question: `CCCOc1ccc(CC(=O)OC)cc1` was tested. Which inhibition did it give?
Answer: Its inhibition is “inactive”.

Question: With `CCCCOc1ccc(CC(=O)O)cc1` as the compound, how does the inhibition read?
Answer: Its inhibition is “inactive”.

Question: How did the inhibition turn out when `CCC(C)Oc1ccc(CC(=O)OC)cc1` (stereo not drawn) was run?
Answer: The inhibition was “inactive”.

Question: `COC(=O)Cc1ccc(OCC(C)C)cc1` was tested. Which inhibition did it give?
Answer: Its inhibition is “inactive”.
